hERG protect = hERG (human) protection from proarrhythmic block; CHO-hERG, FluxOR thallium flux, dofetilide IC70 present; activation (rescue from dofetilide block), less the hit threshold, % at 10 µM; 310,000 compounds, 0.51% hits;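 active = activation above the mean of controls blocked by dofetilide plus 5 SD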;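 note: thallium influx through hERG after potassium depolarization seen as dye fluorescence rise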
Target sequence (Q12809 whole entry, looked up): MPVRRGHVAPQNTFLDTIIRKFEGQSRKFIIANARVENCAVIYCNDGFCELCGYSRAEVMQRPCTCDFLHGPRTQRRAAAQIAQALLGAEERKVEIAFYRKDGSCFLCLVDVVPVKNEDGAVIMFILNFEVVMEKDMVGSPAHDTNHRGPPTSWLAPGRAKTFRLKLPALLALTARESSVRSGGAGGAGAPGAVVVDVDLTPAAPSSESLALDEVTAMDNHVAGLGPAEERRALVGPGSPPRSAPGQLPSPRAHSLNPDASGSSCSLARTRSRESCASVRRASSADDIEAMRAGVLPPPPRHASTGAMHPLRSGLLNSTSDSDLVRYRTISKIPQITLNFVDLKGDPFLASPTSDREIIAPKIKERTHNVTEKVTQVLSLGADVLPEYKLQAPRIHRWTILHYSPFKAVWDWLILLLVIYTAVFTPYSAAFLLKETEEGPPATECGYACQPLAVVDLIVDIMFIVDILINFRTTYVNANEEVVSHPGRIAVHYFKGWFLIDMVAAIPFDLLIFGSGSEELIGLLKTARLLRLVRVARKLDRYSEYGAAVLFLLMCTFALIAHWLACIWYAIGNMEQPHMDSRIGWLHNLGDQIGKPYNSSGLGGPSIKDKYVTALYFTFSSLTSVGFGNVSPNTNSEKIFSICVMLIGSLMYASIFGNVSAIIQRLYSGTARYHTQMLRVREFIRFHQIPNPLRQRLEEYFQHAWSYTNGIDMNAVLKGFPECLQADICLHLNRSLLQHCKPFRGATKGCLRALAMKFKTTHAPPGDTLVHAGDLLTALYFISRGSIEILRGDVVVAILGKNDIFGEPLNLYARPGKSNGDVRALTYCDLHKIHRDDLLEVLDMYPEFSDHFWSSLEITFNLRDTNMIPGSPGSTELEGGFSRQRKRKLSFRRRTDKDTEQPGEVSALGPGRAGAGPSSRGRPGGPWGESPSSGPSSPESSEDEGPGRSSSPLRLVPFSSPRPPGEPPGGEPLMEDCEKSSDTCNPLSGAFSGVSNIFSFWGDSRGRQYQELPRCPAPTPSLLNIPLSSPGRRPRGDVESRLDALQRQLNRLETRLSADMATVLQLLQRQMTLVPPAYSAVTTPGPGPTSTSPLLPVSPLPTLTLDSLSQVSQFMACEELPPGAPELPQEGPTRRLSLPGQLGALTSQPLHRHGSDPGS
KCNQ1 act = potentiates or activates the human KCNQ1 potassium channel | B-score at 10 µM | P51787 | CHO-K1 KCNQ1, thallium flux FluxOR fluorescence; stronger effect = higher value | 310,000 compounds, 0.35% hits;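 active = fluorescence ratio B-score, a plate-corrected score, at least three library SD, with initial intensity B-score within 5 SD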
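Material: CHO-K1 cells stably expressing KCNQ1. Medium: assay buffer for compound exposure, DMSO matched across wells. Reagent: K+/Tl+ depolarizing stimulus. Compound dosing: single-concentration screen. Times: 37 °C overnight plating, 90-min dark dye load, 20-min compound pretreatment. Technique: FluxOR Tl+ flux fluorescence.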
KCNK9 inh = blocks the human KCNK9 two-pore domain potassium channel | Q9NPC2 | HEK293 KCNK9, FluxOR thallium flux fluorescence; stronger effect = lower value | B-score at 10 µM | 310,000 compounds, 1.2% hits | AID 488922;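 active = ratio B-score over 3 SD below the library mean, with starting fluorescence within 5 SD of its mean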;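 note: negative B-score means less thallium flux so channel inhibition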
KCNQ1 inh = inhibitors of human KCNQ1 potassium channel; 310,000 compounds, 1.3% hits; P51787; B-score at 10 µM; CHO-K1 KCNQ1, FluxOR thallium flux fluorescence; stronger effect = higher value; AID 2642;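 active = compounds whose thallium flux B-score, printed positive for inhibition, exceeds three library SD while starting fluorescence stays within three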;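 note: channel opened by potassium depolarization with thallium stimulus after 20 min compound exposure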
KCNK3 inh = human KCNK3 channel inhibition, primary screen; CHO-KCNK3 thallium flux, FluxOR fluorescence; stronger effect = lower value; O14649; B-score at 10 µM; AID 602410; 340,000 compounds, 0.84% hits;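 active = B-score under library mean minus 4 SD, starting fluorescence ratio at most library mean plus 5 SD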;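 note: more negative B-score means stronger inhibition of thallium flux through KCNK3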
KCNK9 inh conf = confirmation of human KCNK9 potassium channel inhibitors; shares compounds with KCNK9 inh; HEK293 KCNK9 cells, FluxOR thallium flux fluorescence; inhibition, % at 10 µM; 4,900 compounds, 43% hits;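 active = thallium signal inhibited by more than 5 SD of the compound-free buffer control wells, on both duplicate plates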
Kir2-1 spec = mouse Kir2.1 off-target activity of KCNK9 modulators; shares compounds with KCNK9 inh; Kir2.1 cells, FluxOR thallium flux fluorescence; inhibition, % at 10 µM; 4,900 compounds, 4% hits; AID 492993;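 active = thallium signal drop more than 5 SD beyond the mean of the no-compound control wells, seen in both duplicate plates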;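 note: signal is fluorescence rise after thallium addition divided by baseline fluorescence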
KCNK9 uninduced = second counter-screen for KCNK9 modulators: effect in non-induced cells; shares compounds with KCNK9 inh; non-induced KCNK9-HEK293, FluxOR thallium flux; inhibition, % at 10 µM; 4,900 compounds, 40% hits;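 active = thallium signal drop beyond 5 SD of the untreated control mean, on both duplicate plates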
Large screens that a line does not name were inactive (follow-up assays come after a bar, where shown). A selection: hits, their analogues and other compounds. The true share with any hit is near 3.1%.

O=C1c2ccccc2C2=Nc3ccccc3SC(c3ccc(Cl)cc3)C12 (stereo unspecified)	KCNK9 inh -13.5 | KCNK9 inh conf 46.5% | Kir2-1 spec inactive | KCNK9 uninduced 34.0%
O=C(Nc1c2c(nn1-c1cccc(Cl)c1)CS(=O)(=O)C2)c1ccc2c(c1)OCO2	none
Cn1c2ccccc2c2c(C(=O)NCc3ccco3)cn(C3CCCCC3)c(=O)c21	none
c1coc(CN(Cc2cccs2)Cc2nnnn2C2CCCCC2)c1	none
CC(C)Oc1ccc(Cn2c(=O)sc3ccccc32)cc1	none | KCNK9 inh conf inactive | Kir2-1 spec inactive | KCNK9 uninduced 30%
CC(C)CC1Nc2ncnc(N3CCCCC3)c2N(Cc2ccc(Br)cc2)C1=O (stereo unspecified)	KCNK9 inh -14 | KCNK9 inh conf 76% | Kir2-1 spec inactive | KCNK9 uninduced 50%
CN(CC(=O)NC(=O)NCc1ccccc1)Cc1ccc(Cl)cc1	none | KCNK9 inh conf inactive | Kir2-1 spec inactive | KCNK9 uninduced inactive
Cc1ccc(NCc2ccccc2O)c(C)c1	none
COc1ccc(C(=O)Nc2oc(-c3ccccc3)c(-c3ccccc3)c2C#N)cc1OC	KCNK9 inh -9.2 | KCNK9 inh conf 49% | Kir2-1 spec inactive | KCNK9 uninduced 38%
C=CC[C@@H](CC(=O)NCCO)C(=O)N[C@H](C)COC(=O)[C@@H](CC=C)Cc1ccc(F)cc1	none (no result: hERG protect, KCNQ1 act, KCNK9 inh, KCNQ1 inh)
CC(C)CN1C(=O)C(=O)N(CC(=O)N(C)CC(=O)Nc2ccc(F)cc2)C1=O	none (no result: hERG protect, KCNQ1 act, KCNK9 inh, KCNQ1 inh)
COc1cc(OC)c(OC)cc1CN1CCCC(C(=O)c2ccccc2SC)C1 (stereo unspecified)	none | KCNK9 inh conf inactive | Kir2-1 spec inactive | KCNK9 uninduced inactive
O=C1N(c2ccccc2)C(c2ccc(Cl)cc2)N2CCCN12 (stereo unspecified)	none
CCN(CC)S(=O)(=O)c1ccc(NC(=O)Cn2c(=O)sc3ccccc32)cc1	none
CCCCOc1ccccc1NC(=O)c1scc2c1OCCO2	KCNK9 inh -12 | KCNK9 inh conf 48% | Kir2-1 spec inactive | KCNK9 uninduced 36%
COc1ccc2ccccc2c1CN1CCN(Cc2ccccc2)CC1	none | KCNK9 inh conf inactive | Kir2-1 spec inactive | KCNK9 uninduced inactive
CC(OC(=O)CC1Sc2ccccc2NC1=O)C(=O)NC1CCCC1 (stereo unspecified)	none
CNc1ncnc(NC)c1[N+](=O)[O-]	none (no result: hERG protect, KCNQ1 act, KCNK9 inh, KCNQ1 inh)
COc1ccc(CCNC(=O)CCc2ccc(OC)cc2)cc1	none
Clc1ccccc1OCCn1cnc2ccccc21	none
Cc1cc([N+](=O)[O-])ccc1P(=O)(O)c1ccc([N+](=O)[O-])cc1C	none (no result: hERG protect, KCNQ1 act, KCNK9 inh, KCNQ1 inh)
COC(=O)c1ccc(Oc2ccc3nnc(C)n3n2)cc1	none
Cc1ccc(C23CC4CC(CC(C(=O)N5CCN(C)CC5)(C4)C2)C3)cc1	none
CCn1c(SCc2ccccc2Cl)nc2nc3c(cc2c1=O)CCCC3	none | KCNK9 inh conf inactive | Kir2-1 spec inactive | KCNK9 uninduced inactive
COc1ccc(C(C)NC(=O)CC23CC4CC(CC(C4)C2)C3)cc1 (stereo unspecified)	none
CCOC(=O)c1ccccc1N/C=C/C(=O)c1cccs1	KCNK9 inh -9.8 | KCNK9 inh conf 50% | Kir2-1 spec inactive | KCNK9 uninduced 39%
O=S(=O)(c1ccccc1F)N1CCN(Cc2cc3c(cc2Br)OCCO3)CC1	none (no result: hERG protect, KCNQ1 act, KCNK9 inh, KCNQ1 inh)
O=C(CNC(=O)c1ccc(Cl)cc1Cl)OC1CCCCC1=O (stereo unspecified)	none (no result: hERG protect, KCNQ1 act, KCNK9 inh, KCNQ1 inh)
O=C1OC(c2ccccc2)Cc2cc(C(=O)N3CCN(c4ccc(F)cc4)CC3)ccc21 (stereo unspecified)	none (no result: hERG protect, KCNQ1 act, KCNK9 inh, KCNQ1 inh)
COc1ccccc1N1CCN(C2CCCN(C(=O)c3cccc(-c4ccco4)c3)C2)CC1 (stereo unspecified)	none | KCNK9 inh conf inactive | Kir2-1 spec inactive | KCNK9 uninduced inactive
C=C(C)COc1ccc(-c2ncncc2-c2ccc(Br)cc2)c(O)c1	none | KCNK9 inh conf inactive | Kir2-1 spec inactive | KCNK9 uninduced inactive
CC(C)Oc1cccc(C(=O)C2CCCN(C(=O)c3noc4c3CCCC4)C2)c1 (stereo unspecified)	none | KCNK9 inh conf inactive | Kir2-1 spec inactive | KCNK9 uninduced inactive
CCOc1ccc(NC(=S)NC(=O)c2cnn(CC)c2)c([N+](=O)[O-])c1	none
Cc1cc(C)c(NC(=O)CSc2nc3ccccc3c(=O)n2CCCN2CCOCC2)c(C)c1	none (no result: hERG protect, KCNQ1 act, KCNK9 inh, KCNQ1 inh)
CC(C)Cn1c(N)c(C(=O)COC(=O)C2Cc3ccccc3CN2S(C)(=O)=O)c(=O)n(C)c1=O (stereo unspecified)	none (no result: hERG protect, KCNQ1 act, KCNK9 inh, KCNQ1 inh)
COC(=O)c1c(NC(=O)c2ccc(C)c(S(=O)(=O)Nc3ccccc3C)c2)sc2c1CCCC2	none
Cc1ccc(C)c(NC(=O)c2oc(=O)c3ccccc3c2-c2ccccc2)c1	KCNK9 inh -15 | KCNK9 inh conf 64% | Kir2-1 spec inactive | KCNK9 uninduced 44%
Cc1ccc(S(=O)(=O)N2[C@@H](c3ccc(C(C)(C)C)cc3)C(C(=O)O)=CC[C@H]2c2ccc3c(c2)OCO3)cc1	none (no result: hERG protect, KCNQ1 act, KCNK9 inh, KCNQ1 inh)
Nc1nc2c(s1)CCc1ccccc1-2	none
COc1ccccc1C/C(N)=N/OC(=O)COc1cccc2ccccc12	none | KCNK9 inh conf inactive | Kir2-1 spec inactive | KCNK9 uninduced inactive
COc1ccccc1C1CCN(Cc2ccc(Cl)c(Cl)c2)CC1	none | KCNK9 inh conf inactive | Kir2-1 spec inactive | KCNK9 uninduced inactive
CC(=O)Nc1ccc(NC(=O)COC(=O)c2ccc(S(=O)(=O)N(C)c3ccccc3)cc2)cc1	none (no result: hERG protect, KCNQ1 act, KCNK9 inh, KCNQ1 inh)
Cc1ccc(CNc2nc(-c3cccs3)nc3ccccc23)cc1	KCNK9 inh -8.8 | KCNK9 inh conf 36% | Kir2-1 spec inactive | KCNK9 uninduced 30%
Cn1c(N)c(N=O)c(=O)n(C)c1=S	none (no result: hERG protect, KCNQ1 act, KCNK9 inh, KCNQ1 inh)
COc1cc(NC(=O)CCCOc2ccc(Cl)cc2Cl)c(C(=O)O)cc1OC	none
COc1ccc(-c2oc3c(CC=C(C)C)c(O[C@@H]4O[C@H](CO)[C@@H](O)[C@H](O)[C@H]4O)cc(O)c3c(=O)c2O[C@@H]2O[C@@H](C)[C@H](O)[C@@H](O)[C@H]2O)cc1	none (no result: KCNK3 inh)
COc1cccc(NC(=O)C(OC(=O)c2cnc(C)cn2)c2ccccc2)c1 (stereo unspecified)	none

Assay outcomes deposited in PubChem by Johns Hopkins Ion Channel Center.
